In ChEMBL document CHEMBL4428077, “Synthesis and Biological Evaluation of N-((1-(4-(Sulfonyl)piperazin-1-yl)cycloalkyl)methyl)benzamide Inhibitors of Glycine Transporter-1” (J Med Chem, 2016):
Calls of active or inactive are those of the source. The calls are words filed in the database; no cut-off is given here.

Key:
[1] = target: T1, Sodium- and chloride-dependent glycine transporter 1 (Homo sapiens, UniProt P48067); test: Inhibition of glycine transporter-1B in human JAR cells assessed as reduction in [14C]glycine uptake preincubated for 10 mins followed by [14C]glycine addition measured after 3 hrs by scintillation proximity assay; assay type: cell-based
T1 sequence (P48067 whole entry): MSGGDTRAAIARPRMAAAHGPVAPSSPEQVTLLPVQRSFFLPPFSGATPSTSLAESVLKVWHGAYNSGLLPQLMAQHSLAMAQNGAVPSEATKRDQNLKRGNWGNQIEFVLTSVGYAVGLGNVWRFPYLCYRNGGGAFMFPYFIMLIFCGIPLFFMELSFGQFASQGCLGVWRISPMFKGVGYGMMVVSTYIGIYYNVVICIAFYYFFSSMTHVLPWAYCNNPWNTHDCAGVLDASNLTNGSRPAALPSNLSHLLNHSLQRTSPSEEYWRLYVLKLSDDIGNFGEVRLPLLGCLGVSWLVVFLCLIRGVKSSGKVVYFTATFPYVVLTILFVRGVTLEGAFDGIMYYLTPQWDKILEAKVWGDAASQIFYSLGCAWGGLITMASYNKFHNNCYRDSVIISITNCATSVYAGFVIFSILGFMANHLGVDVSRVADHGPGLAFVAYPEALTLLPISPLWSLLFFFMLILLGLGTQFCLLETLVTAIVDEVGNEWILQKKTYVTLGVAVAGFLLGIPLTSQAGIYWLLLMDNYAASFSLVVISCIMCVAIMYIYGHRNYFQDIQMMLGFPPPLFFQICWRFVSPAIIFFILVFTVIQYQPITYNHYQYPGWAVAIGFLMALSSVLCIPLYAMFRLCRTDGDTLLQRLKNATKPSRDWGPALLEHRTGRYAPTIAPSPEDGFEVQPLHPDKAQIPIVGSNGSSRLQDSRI
Procedure, shortened: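 Whole-cell SPA in JAR cells, which endogenously express hGlyT-1b. Cells (50,000 per well) were attached overnight in RPMI/10% FBS at 37 °C, 5% CO₂. [¹⁴C]glycine was then added and incubated 3 h at 37 °C. The assay window was set with unlabeled glycine. A reference standard ran on each plate. IC₅₀ values are means of n ≥ 2.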

[2] = target: T2, Sodium- and chloride-dependent glycine transporter 2 (Homo sapiens, UniProt Q9Y345); test: Inhibition of human glycine transporter-2 expressed in HEK293 cells assessed as reduction in [14C]glycine uptake preincubated for 10 mins followed by [14C]glycine addition measured after 3 hrs by scintillation proximity assay; assay type: cell-based
T2 sequence (Q9Y345 whole entry): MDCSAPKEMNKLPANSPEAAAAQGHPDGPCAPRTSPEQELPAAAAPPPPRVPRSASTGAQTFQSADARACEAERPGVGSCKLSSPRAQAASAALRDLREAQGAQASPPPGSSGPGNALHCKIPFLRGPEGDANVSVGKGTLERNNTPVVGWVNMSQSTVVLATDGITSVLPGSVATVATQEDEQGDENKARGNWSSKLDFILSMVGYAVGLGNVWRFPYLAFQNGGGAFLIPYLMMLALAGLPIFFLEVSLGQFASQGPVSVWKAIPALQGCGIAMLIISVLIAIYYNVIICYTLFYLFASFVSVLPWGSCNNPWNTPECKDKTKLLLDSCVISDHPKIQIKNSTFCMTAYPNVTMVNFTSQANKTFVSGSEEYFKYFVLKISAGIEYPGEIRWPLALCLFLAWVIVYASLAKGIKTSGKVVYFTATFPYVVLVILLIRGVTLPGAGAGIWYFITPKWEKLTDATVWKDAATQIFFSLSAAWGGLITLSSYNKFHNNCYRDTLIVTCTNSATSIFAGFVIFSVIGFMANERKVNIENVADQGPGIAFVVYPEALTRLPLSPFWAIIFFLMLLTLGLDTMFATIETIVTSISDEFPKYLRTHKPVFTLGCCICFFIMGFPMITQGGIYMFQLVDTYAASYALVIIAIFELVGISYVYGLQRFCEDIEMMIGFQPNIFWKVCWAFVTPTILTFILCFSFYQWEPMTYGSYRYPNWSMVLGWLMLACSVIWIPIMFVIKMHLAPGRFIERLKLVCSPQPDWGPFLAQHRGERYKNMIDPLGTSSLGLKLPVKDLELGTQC
Procedure, shortened: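 HEK293 cells stably transfected with GlyT-2 (Geneticin-selected polyclonal population) were plated on poly-L-lysine-coated plates in DMEM/10% FBS and incubated overnight. The [¹⁴C]glycine uptake SPA was then run as for JAR cells: uptake buffer, 10 min room-temperature preincubation, 3 h incubation at 37 °C.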

[3] = Intrinsic clearance in human liver microsomes at 3 uM incubated up to 60 mins by LC-MS analysis; assay type: ADME, Microsome; details: read-out: CLH
Procedure, shortened: (§1)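 Liver microsomes with a cofactor regeneration system and compound at 3 μM, incubated at 37 °C. Reactions were stopped at 0, 5, 15, 30, 45 and 60 min, in duplicate. Compound remaining was measured by LC-MS. ln(%remaining) was plotted against time, and the slope was normalized to protein to give CL_int. Testosterone at 10 μM served as control.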

[4] = Intrinsic clearance in rat liver microsomes at 3 uM incubated up to 60 mins by LC-MS analysis; assay type: ADME, Microsome; details: read-out: CLH; procedure, shortened: as §1
Cynomolgus monkey [5] = test: In vivo inhibition of glycine transporter-1 in cynomolgus monkey assessed as increase in CSF glycine level at 0.3 to 10 mg/kg, po measured at 2 to 4 hrs post dose by LC-MS/MS analysis; assay type: functional, organism-based; details: Macaca fascicularis
Procedure, shortened: (§2)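 Cynomolgus monkeys, n = 3 per group, given oral doses of 0.4, 1.5, 4.7 or 15.7 μmol/kg. Vehicle was 5% Solutol / 20% Captisol in 25 mM PBS, pH 2. CSF (about 0.30 mL) was drawn through subcutaneous ports with a sterile Huber needle predose and at 0.5, 1, 2, 3, 4, 8, 12 and 24 h. Matched blood was taken at each time. Mean ± SD.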

Cynomolgus monkey [6] = test: In vivo inhibition of glycine transporter-1 in cynomolgus monkey assessed as increase in CSF glycine level at 0.3 to 10 mg/kg, po measured at 24 hrs post dose by LC-MS/MS analysis; assay type: functional, organism-based; details: Macaca fascicularis; procedure, shortened: as §2
[7] = target: T3, Sodium- and chloride-dependent glycine transporter 1 (Homo sapiens) (UniProt P48067); test: Competitive inhibition of glycine transporter-1 (unknown origin) expressed in HEK293 cells at 12 to 108 nM in presence of [3H]glycine by scintillation proximity assay; assay type: cell-based
T3 sequence (whole entry): T1 sequence (P48067 whole entry)
Procedure, shortened: (§3)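 Whole-cell SPA glycine transport with transfected HEK-293 cells expressing GlyT-1. Increasing [³H]-glycine concentrations were run at several fixed inhibitor concentrations to derive B_max and K_d for glycine and judge the binding mode.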

[8] = Metabolic stability in human liver microsomes assessed as parent compound remaining at 3 uM incubated for 15 mins by LC-MS analysis; assay type: ADME, Microsome; details: for remaining at 0.25 h, 3 µM: liver microsomes, read-out: Stability; for Stability: microsomes, 0.25 h, 3 µM
Procedure, shortened: (§4)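 Liver microsomes incubated with compound at 3 μM for 15 min. Parent compound remaining was quantified by LC-MS.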

[9] = Metabolic stability in rat liver microsomes assessed as parent compound remaining at 3 uM incubated for 15 mins by LC-MS analysis; assay type: ADME, Microsome; details: for remaining at 0.25 h, 3 µM: liver microsomes, read-out: Stability; procedure, shortened: as §4
[10] = Metabolic stability in human liver microsomes assessed as parent compound remaining at 3 uM incubated for 60 mins by LC-MS analysis; assay type: ADME, Microsome; details: read-out: Stability
[11] = target: T3, Sodium- and chloride-dependent glycine transporter 1 (Homo sapiens); test: Competitive inhibition of glycine transporter-1 (unknown origin) expressed in HEK293 cells at 0.62 to 17 nM in presence of [3H]glycine by scintillation proximity assay; assay type: cell-based; procedure, shortened: as §3

IC50 [1] [nM]	IC50 [2] [nM]	remaining at 0.25 h, 3 µM [8] [%]	remaining at 0.25 h, 3 µM [9] [%]	Compound	other results
42.4	> 75000			CCCS(=O)(=O)N1CCN(C2(CNC(=O)c3c(Cl)cccc3Cl)CCC(F)(F)CC2)CC1	microsomal CLint at 3 µM [3]: 3.8 µL/min/mg; microsomal CLint at 3 µM [4]: 4.3 µL/min/mg
5.29	> 75000	30	88	Cn1cnc(S(=O)(=O)N2CCN(C3(CNC(=O)c4ccc(Cl)cc4Cl)CCC(F)(F)CC3)CC2)c1	
2.35	> 75000	60	90	Cn1cnc(S(=O)(=O)N2CCN(C3(CNC(=O)c4ccc(C(F)(F)F)cc4Cl)CCC(F)(F)CC3)CC2)c1	
1.14		69	100	Cn1cc(S(=O)(=O)N2CCN(C3(CNC(=O)c4ccc(F)cc4Cl)CCC(F)(F)CC3)CC2)nn1	
12.6				CCCS(=O)(=O)N1CCN(C2(CNC(=O)c3ccc(C(F)(F)F)cc3Cl)CCC(F)(F)CC2)CC1	microsomal CLint at 3 µM [3]: 16 µL/min/mg; microsomal CLint at 3 µM [4]: 11 µL/min/mg
146	> 75000			Cn1cc(S(=O)(=O)N2CCN(C3(CNC(=O)c4ccc(Cl)cc4Cl)CCCCC3)CC2)cn1	
0.726	> 75000	24	87	Cn1cc(S(=O)(=O)N2CCN(C3(CNC(=O)c4c(Cl)cccc4OC(F)(F)F)CCC(F)(F)CC3)CC2)nn1	
1.24		46	80	Cn1cc(S(=O)(=O)N2CCN(C3(CNC(=O)c4ccc(Cl)cc4Cl)CCC(F)(F)CC3)CC2)nn1	
2.14				Cn1cnc(S(=O)(=O)N2CCN(C3(CNC(=O)c4ccc(Cl)cc4Cl)CCCCC3)CC2)c1	remaining at 1 h, 3 µM [10]: 5%
1.54	> 75000	0		Cn1cc(S(=O)(=O)N2CCN(C3(CNC(=O)c4ccc(Cl)cc4Cl)CCCCC3)CC2)nn1	
8.4	> 75000			CCCS(=O)(=O)N1CCN(C2(CNC(=O)c3ccc(C(F)(F)F)cc3C(F)(F)F)CCC(F)(F)CC2)CC1	microsomal CLint at 3 µM [3]: 19 µL/min/mg; microsomal CLint at 3 µM [4]: 4.9 µL/min/mg
28.5	> 75000			CCCS(=O)(=O)N1CCN(C2(CNC(=O)c3c(C)cc(F)cc3OC)CCC(F)(F)CC2)CC1	

More lines, now with the values behind:

Compound	IC50 [1] [nM]	IC50 [2] [nM]	remaining at 0.25 h, 3 µM [8] [%]	remaining at 0.25 h, 3 µM [9] [%]	other results
CC(NC(=O)c1ccc(C(F)(F)F)cc1Cl)C1(N2CCN(S(=O)(=O)c3cn(C)nn3)CC2)CCC(F)(F)CC1 (single isomer, unassigned; (+))					inhibition (Cynomolgus monkey [5]): Active; inhibition (Cynomolgus monkey [6]): inactive; inhibition [7]: Active
Cn1cnc(S(=O)(=O)N2CCN(C3(CNC(=O)c4c(Cl)cccc4OC(F)(F)F)CCC(F)(F)CC3)CC2)c1	1.49	> 75000	9.2	91	
Cn1cnc(S(=O)(=O)N2CCN(C3(CNC(=O)c4c(Cl)cccc4Cl)CCC(F)(F)CC3)CC2)c1	5.56	> 75000	22	94	
CCCS(=O)(=O)N1CCN(C2(CNC(=O)c3ccc(F)cc3Cl)CCC(F)(F)CC2)CC1	38.4	> 75000			
CCCS(=O)(=O)N1CCN(C2(CNC(=O)c3c(Cl)cccc3OC(F)(F)F)CCC(F)(F)CC2)CC1	29	> 75000			
Cn1cnc(S(=O)(=O)N2CCN(C3(CNC(=O)c4ccc(F)cc4Cl)CCC(F)(F)CC3)CC2)c1	5.09		85	100	
Cn1cnc(S(=O)(=O)N2CCN(C3(CNC(=O)c4c(F)cccc4F)CCC(F)(F)CC3)CC2)c1	18.3	> 75000	72	92	
CC(NC(=O)c1ccc(C(F)(F)F)cc1Cl)C1(N2CCN(S(=O)(=O)c3cn(C)nn3)CC2)CCC(F)(F)CC1.Cl (racemic)	1.03				Stability [8]: 54%; Stability ([9]; microsomes, 0.25 h, 3 µM): 66%
CN(CC[C@@H](Oc1ccc(-c2ccccc2)cc1)c1ccc(F)cc1)CC(=O)O					inhibition [11]: inactive
CC(C)CS(=O)(=O)N1CCN(C2(CNC(=O)c3c(N)cccc3Cl)CCCCC2)CC1		> 75000			
Nc1cccc(Cl)c1C(=O)NCC1(N2CCN(S(=O)(=O)Cc3ccccc3)CC2)CCCCC1	9360	> 75000			
Cn1cc(S(=O)(=O)N2CCN(C3(CNC(=O)c4c(Cl)cccc4Cl)CCC(F)(F)CC3)CC2)nn1	1.27	> 75000	33	91	
Cn1cc(S(=O)(=O)N2CCN(C3(CNC(=O)c4c(F)cccc4F)CCC(F)(F)CC3)CC2)nn1	5.1		64	95	
Cn1cc(S(=O)(=O)N2CCN(C3(CNC(=O)c4ccc(C(F)(F)F)cc4C(F)(F)F)CCC(F)(F)CC3)CC2)nn1	0.733		64	95	
CC(NC(=O)c1ccc(C(F)(F)F)cc1Cl)C1(N2CCN(S(=O)(=O)c3cn(C)nn3)CC2)CCC(F)(F)CC1.Cl (single isomer, unassigned; (-))					Stability [8]: 51%
